# Rows were chosen to be rich in hits. Some 2.1% of all compounds tested hit in one or more screens of this group.
# SR-BI HDL uptake: inhibitors of SR-BI mediated HDL lipid uptake, primary screen, ldlA[mSR-BI] cells, fluorescence, single point | ldlA[mSR-BI] CHO cells, DiI-HDL uptake fluorescence, 3 h | inhibition, % at 12.5 µM | actives 0.96% (n = 320,000);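 active means mean replicate inhibition of at least 70% and a set share of replicates each scoring 70 or more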;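 further: 0% = median of neutral control wells and 100% = median of positive control wells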
# SR-BI uptake up: activators of SR-BI mediated DiI-HDL uptake, primary screen, ldlA[mSR-BI] CHO cells, DiI fluorescence; actives 0.096% (n = 320,000); 3 h; 100 = double the neutral-control signal; activation, % at 12.5 µM;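 active means mean replicate activation of at least 60% and every replicate at or above 60%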;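 further: 0% = median plate neutral-control signal and 100% = twice that signal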
#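 System: LDL receptor-deficient CHO ldlA cells overexpressing murine SR-BI | Timing: 3 h uptake period with compound, 37 °C | Medium: HEPES-buffered (25 mM, pH 7.4) F12 plus 0.5% BSA | Dosing: Single-point compound dose | Signal: Bottom-read fluorescence, 550/595 nm | Read-out: Retained DiI signal reflecting DiI-HDL uptake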
# PKA-R1A act: activators of PKA-R1A holoenzyme, primary screen, biochemical, fluorescence polarization, Cy5-IP20, bovine R1A, mouse PKAc; cAMP-dependent protein kinase type I-alpha regulatory subunit (Bos taurus) + …; AID 504707, 2011; PKA-R1A dissociation; scaled: DMSO 0%, 113 µM cGMP 100%; activation, % at 11.4 µM; actives 0.083% (n = 340,000);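 active means percent activation above the mean of all tested compounds plus 3 SD, cut at about 19% in these data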;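 further: higher means more PKAc released from R1A so a rise in polarization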
# dFosB activator: activators of delta FosB homodimer, primary screen, biochemical, fluorescence polarization, TAMRA-CDK5 oligo, single point | Protein FosB (Mus musculus), P13346 | purified delta FosB; percent of positive-control signal above neutral wells | activation, % at 25 µM | actives 0.99% (n = 340,000);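 active means mean activation above about 17%, with every replicate also reaching it, limit read from the data, passing the limit was not always enough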
# PKA-R2B act: activators of PKA-R2B holoenzyme, primary screen, biochemical, fluorescence polarization, Cy5-IP20, human | cAMP-dependent protein kinase catalytic subunit beta (Homo sapiens) + cAMP-dependent … | PKA-R2B holoenzyme dissociation; R2B truncated from residue 108, S112A mutant; 0% DMSO only, 100% 113 µM cGMP | activation, % at 11.4 µM | actives 0.079% (n = 340,000);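 active means activation above a cutoff set at the mean over all compounds plus 3 SD, cut at about 18% in these data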;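 further: higher means more holoenzyme dissociation and a rise in polarization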
# CDK5 p35 inh: inhibitors of human CDK5/p35 kinase, primary screen, biochemical, single concentration; Cyclin-dependent kinase 5 (Homo sapiens) + Cyclin-dependent kinase 5 activator 1 (Homo …; Recombinant CDK5/p35, ADP-Glo luminescence, 60 min; inhibition, % at 10 µM; actives 0.01% (n = 330,000);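 active means highest replicate inhibition of at least 50% and at least 75% of replicates reaching 50%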;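 further: plate controls were DMSO neutral control for no effect and GW8510 at 10 µM for full effect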
# Target sequence (Q00535 whole entry, looked up): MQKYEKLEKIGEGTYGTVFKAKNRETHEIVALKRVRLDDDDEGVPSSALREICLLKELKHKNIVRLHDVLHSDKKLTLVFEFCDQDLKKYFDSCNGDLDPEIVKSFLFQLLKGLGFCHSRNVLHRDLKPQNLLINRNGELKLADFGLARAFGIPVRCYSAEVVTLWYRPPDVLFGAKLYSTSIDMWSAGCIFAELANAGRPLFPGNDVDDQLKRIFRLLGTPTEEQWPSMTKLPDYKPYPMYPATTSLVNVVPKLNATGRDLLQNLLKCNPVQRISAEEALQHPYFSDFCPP
# Target sequence (Q15078 whole entry, looked up): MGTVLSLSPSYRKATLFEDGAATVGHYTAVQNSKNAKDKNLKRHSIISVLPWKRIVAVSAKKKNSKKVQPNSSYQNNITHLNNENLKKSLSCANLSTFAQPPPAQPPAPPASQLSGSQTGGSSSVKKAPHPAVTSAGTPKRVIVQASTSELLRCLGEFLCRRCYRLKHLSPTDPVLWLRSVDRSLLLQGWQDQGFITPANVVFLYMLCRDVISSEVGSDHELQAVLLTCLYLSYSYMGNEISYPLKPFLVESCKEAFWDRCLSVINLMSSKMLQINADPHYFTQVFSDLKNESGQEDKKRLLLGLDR
# * hit, by the source's call; ? = inconclusive; . = no result given.
SMILES,SR-BI HDL uptake,SR-BI uptake up,PKA-R1A act,dFosB activator,PKA-R2B act,CDK5 p35 inh
COc1cc(CC(=O)OCc2ccccc2F)cc(OC)c1OC,37,-37,4,-8,-11,0
C=CC[n+]1c(/C=C2\C=Cc3cc(C)ccc3N2CC)ccc2ccccc21,80*,-80,-5,0,-3,4
O=[N+]([O-])c1cccc(/C=N/Nc2nc(N3CCOCC3)nc(N3CCOCC3)n2)c1,22,-22,1,-4,-1,-1
CCN1CCN(CCCNC(=O)c2ccc3c(c2)NC(=O)/C(=C\c2cccc(C)c2)S3)CC1,-10,10,3,2,-6,9
CCN(C(=O)COC(=O)/C=C/c1ccc2c(c1)OCO2)c1c(N)n(Cc2ccccc2)c(=O)[nH]c1=O,11,-11,-4,164*,0,0
O=C(CN1c2ccccc2Sc2ccccc21)NNC(=S)Nc1ccc(Cl)cc1Cl,76*,-76,-17,-3,-8,-4
O=C(Nc1ccc2oc(-c3ccccc3Cl)nc2c1)c1cncc(Br)c1,37,-37,-1,64*,-5,0
CCCCCn1nc(C(=O)N(CC)c2c(N)n(CCCC)c(=O)[nH]c2=O)c2ccccc2c1=O,3,-3,1,-7,5,-1
Cc1ccc(N2N=C(c3ccc(F)cc3)CC2c2ccco2)cc1 (stereo not drawn),79*,-79,5,-6,-2,-1
Cc1cc(NC(=O)/C=C/c2ccc(F)cc2)n(-c2nc3ccccc3[nH]2)n1,65,-65,8,-13,-13,2
O=C(COC(=O)CNC(=O)c1sc2ccccc2c1Cl)Nc1cc(Cl)cc(Cl)c1,8,-8,1,167*,-2,-3
Cc1cc(CNC(=O)c2cccc3c2C(=O)c2ccc(-c4ccc(F)cc4OCc4ccccc4)cc2S3(=O)=O)c(C(F)(F)F)o1,90*,-90,-2,2,-19,-1
COc1ccc(-c2cc(C(F)(F)F)n3nc(C(=O)Nc4c(C)n(C)n(-c5ccccc5)c4=O)c(Cl)c3n2)cc1,79*,-79,-9,-7,-7,2
COc1cc(C(=O)Oc2cc(C)cc(C)c2)cc(OC)c1OC,77*,-77,9,4,3,0
CCn1c(=O)c(C(=O)Nc2ncccc2C)c(O)c2ccccc21,3,-3,0,-34,-4,0
CCOc1ccccc1NC(=O)c1ccc(OCC)c([N+](=O)[O-])c1,?,-73,2,2,-3,1
N=c1c(-c2nc3ccccc3[nH]2)cc(C(=O)c2cccs2)nn1-c1ccccc1,62,-62,12,0,12,1
O=C(c1ccco1)N1CCN(C(=O)C2CCCc3c2[nH]c2ccc(Cl)cc32)CC1 (stereo not drawn),83*,-83,-9,-19,0,0
CCSc1nc(N2CCCCC2)c2c(c1C#N)CCCC2,76*,-76,9,-1,-2,1
CCN1/C(=C/C(C)=C/c2sc3ccccc3[n+]2CC)Sc2ccccc21,.,.,2,507*,-3,25
Fc1cccc(CN2CCN(Cc3nc(CCc4ccccc4)no3)CC2)c1,.,.,-5,-6,-9,0
Cc1cc(/C=N/n2c(COc3ccccc3)nc3ccccc3c2=O)c(O)c([N+](=O)[O-])c1,130*,-130,1,-3,2,1
C=C1c2nc3ccccc3n2C=C(c2ccc(C)cc2)N1c1ccccc1,46,-46,-5,-4,-8,1
COc1ccc([N+](=O)[O-])cc1NC(=S)NC(NC(=O)C(c1ccccc1)c1ccccc1)C(Cl)(Cl)Cl (stereo not drawn),87*,-87,-6,6,-7,0
N/C(=N\N=C\c1ccco1)SC1CC(=O)N(c2ccc(C(=O)O)cc2)C1=O (stereo not drawn),-60,60*,-5,5,-1,1
SMILES,SR-BI HDL uptake,SR-BI uptake up,PKA-R1A act,dFosB activator,PKA-R2B act,CDK5 p35 inh
Cc1[nH]n(-c2ccccc2)c(=O)c1/C=N/NC(=O)c1ccccc1F,106*,-106,-4,2,-13,0
Cc1cc(C)cc(C(=O)Nc2ccc(N3CCCC3)cc2)c1,87*,-87,3,-5,-6,-2
O=C(CCSCCC(=O)NN=Cc1ccc(F)cc1)NN=Cc1ccc(F)cc1,82*,-82,-4,-16,-3,0
C=CCN1C(=O)c2ccc(C(=O)OCC(=O)N(CC)c3c(N)n(Cc4ccccc4)c(=O)[nH]c3=O)cc2C1=O,11,-11,12,-2,7,2
COc1ccc(NS(=O)(=O)c2cc([N+](=O)[O-])ccc2N/N=C\c2c(C)[nH]c3ccccc23)cc1,2,-2,2,9,-11,0
COc1ccc(/C=N/Nc2nnc(-c3ncc[nH]3)c3ccccc23)cc1,3,-3,-6,-11,1,0
Cc1cc(NC(=O)c2cccc(S(=O)(=O)N3CCCCCC3)c2)n(-c2ccccn2)n1,82*,-82,-19,2,-13,0
CCc1ccccc1NC(=S)NCC1CCN(c2ccc(OC)cc2)C1 (stereo not drawn),.,.,6,-6,-8,1
COc1cc(OC)c2c(-c3ccccc3)cc(=O)oc2c1C(CCN1CCN(c2ccccc2)CC1)c1ccc(N(C)C)cc1 (stereo not drawn),-3,3,0,2,4,1
CCn1c(CC(=O)Nc2ccc(F)cc2)nnc1SCC(=O)Nc1nnc(C)s1,.,.,-2,0,0,1
O=C(COC(=O)c1ccc(NC(=O)C2CC=CCC2C(=O)O)cc1)c1ccccc1 (stereo not drawn),5,-5,-4,-5,7,1
O=C1c2ccccc2C(=Nc2ccccc2)C1c1cccc(Br)c1 (stereo not drawn),81*,-81,8,-12,-3,2
OC(CNc1ccccc1)COc1ccc(OCC(O)CNc2ccccc2)cc1 (stereo not drawn),74*,-74,8,0,-12,-1
CCOC(=O)C1CCCN(C(=O)C(=O)c2cn(CC(=O)N3CCOCC3)c3ccccc23)C1 (stereo not drawn),-17,17,-1,-3,0,-1
COc1ccc(OC)c(NC(=O)c2nnn(CCc3ccccc3)c2N)c1,40,-40,-1,7,0,-1

# Bioassay records: PubChem BioAssay, several laboratories
